Results on two compounds are retold here after paper PMC8266733 (Acta physiologica (Oxford, England), 2021).

The structures appear in SMILES notation. Entries after “also recorded” stand apart in the source; their conditions may differ.

The subject of series [1] is Hela-Parkin or Hela-Parkin/USP30 cells.
In series [2] the target is T1, USP30 (Homo sapiens, UniProt Q70CQ3).
T1 sequence (Q70CQ3 1-517): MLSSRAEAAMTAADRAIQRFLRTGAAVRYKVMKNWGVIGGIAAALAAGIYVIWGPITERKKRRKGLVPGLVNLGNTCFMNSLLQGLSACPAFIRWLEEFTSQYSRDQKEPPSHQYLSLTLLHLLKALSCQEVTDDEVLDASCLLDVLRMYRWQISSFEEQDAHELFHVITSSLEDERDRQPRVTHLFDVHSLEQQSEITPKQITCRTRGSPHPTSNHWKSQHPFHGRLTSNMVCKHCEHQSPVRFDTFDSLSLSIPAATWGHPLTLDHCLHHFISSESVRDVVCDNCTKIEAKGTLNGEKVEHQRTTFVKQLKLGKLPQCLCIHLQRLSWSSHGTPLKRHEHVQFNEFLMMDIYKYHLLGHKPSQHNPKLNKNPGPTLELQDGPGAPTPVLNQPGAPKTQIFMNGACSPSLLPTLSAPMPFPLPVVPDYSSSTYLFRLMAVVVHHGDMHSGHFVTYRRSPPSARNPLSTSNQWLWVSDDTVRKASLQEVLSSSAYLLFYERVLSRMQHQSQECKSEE
Description: TOM20 ubiquitination and turnover. Type of series: cell-based. A digest of the protocol: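 HeLa-Parkin cells, with or without lentivirally expressed Myc-USP30, were pretreated with test compound at several concentrations. They were then exposed to 5 μM oligomycin plus 5 μM antimycin A for up to 18 h, with 10 μM QVD during 18 h exposures. RIPA lysates (pH 8.0, on ice) were immunoblotted for ubiquitinated TOM20, TOM20, TOM40 and TIM23 with infrared detection. Three independent experiments.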

In series [3] the test system is HeLa-Parkin cells expressing USP30. Description: FACS analysis of A/O-induced mitophagy using mt-Keima fluorescence. Type of series: cell-based. In short, it runs like this: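 HeLa-Parkin and HeLa-Parkin cells with lentivirally expressed Myc-USP30, stably expressing mt-Keima, grown in DMEM/10% FBS. Pretreated with DMSO or test compound at 3 μg/ml, then exposed to 1 μM oligomycin plus 1 μM antimycin A for 1.5 h (legend: 2 h). Cells were trypsinized, PBS-washed and resuspended in PBS. Flow cytometry scored cells with lysosomal (pH 4) mt-Keima.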

The subject of series [4] is Hela cells, Hela cells expressing YFP-Parkin and PINK1 KO Hela cells expressing YFP-Parkin. In kind it is cell-based. A digest of the protocol:
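Parental HeLa, HeLa stably expressing YFP-Parkin, and PINK1 KO HeLa expressing YFP-Parkin were pretreated with test compound at 1 or 3 μg/ml. They were then given 5 μM oligomycin plus 5 μM antimycin A; the 18 h exposure included 10 μM QVD. Cells were lysed on ice in RIPA buffer (pH 8.0, protease inhibitors) and blotted for TOM20 ubiquitination, TOM20 and NDP52. Infrared secondaries were imaged; three independent experiments.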

For series [5], the system named is Hela-Parkin and Hela-Parkin cells expressing USP30. Briefly: Seahorse assay of oxygen consumption. In kind it is cell-based. Particulars: 24 h of ST-539 treatment at high dose.
The next series concerns WT and Mfn2−/− MEF cells. Briefly: Mitochondrial morphology by confocal microscopy. Particulars: 3 or 10 μg/ml ST-539, 24 h. Type of series: cell-based, mouse.
The nature of series [6]: Plasma pharmacokinetics after i.p. injection, LC-MS/MS. To be noted: 25 mg/kg i.p., mice. Type of series: in vivo. In short, it runs like this: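 Adult male mice were dosed once at 25 mg/kg i.p. with test compound in 1% DMSO/sesame oil. Serial blood was taken at 0.083, 0.25, 0.5, 1, 2, 4 and 8 h, with terminal cardiac puncture at 24 h, into K2EDTA tubes kept on ice. Plasma was frozen at −70 °C and assayed by LC-MS/MS (n=3 per time point). Parameters were derived from the concentration-time curve.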

Series [7] is described as follows: Tissue concentrations 24 hours post-dose, LC/MS/MS. In kind it is in vivo. To be noted: 25 mg/kg i.p., Male C57BL/6 Mice. In short, it runs like this:
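Mice were given a single 25 mg/kg i.p. dose of test compound in 1% DMSO/sesame oil and euthanized at 24 h. Transcardial perfusion preceded brain collection; heart was also harvested. Tissues were rinsed in cold distilled water, blotted dry, weighed and stored on dry ice. Concentrations (ng/g) were measured by LC/MS/MS.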

For series [8], the system named is mt-Keima mice. Briefly: In vivo mitophagy in mt-Keima mice. A digest of the protocol: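 mt-Keima mice of both sexes received test compound in 1% DMSO/sesame oil at 25 mg/kg/day i.p. for five doses; controls got vehicle (n=4 control, n=5 treated). In heart and liver sections, mt-Keima was excited sequentially at 458 and 561 nm with 570–695 nm emission. Four images per tissue were averaged and normalized to the control mean (set to one). Heart and liver LC3 I/II were immunoblotted against actin.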

Series [9] has as its system mt-Keima mice. Particulars: mouse, in vivo.
Series [10] deals with T1, USP30. Particulars: this compound and similar structures; cited from earlier work.

With `N#CC(C#N)=NNc1ccc(OC(F)(F)F)cc1` [FCCP, Carbonyl cyanide-p-trifluoromethoxyphenylhydrazone], the “TMRM staining (mitochondrial membrane potential)” value in series [1] is on record as “significant loss of staining”.

A word on the Cmax: it is the peak of the concentration-time curve. In general, Tmax refers to the time at which the peak concentration occurs. For the compound `CC(C)(C)NS(=O)(=O)c1cccc2c(NC(=O)C(Cc3ccccc3)NC(=O)c3ccccc3)cccc12` (stereo not shown) [ST-539], the “TIM23 and TOM40 degradation” value at USP30 [2] (18h A/O treatment, Hela-Parkin cells overexpressing USP30) is “restored TIM23 and TOM40 degradation”. Further, the “TOM20 ubiquitination versus ST-539 dosage” value on USP30 [2] (A/O treatment, ST-539 at indicated concentrations) is listed as “close correlation”. For the same compound, the “loss of TOM20 protein level” value at USP30 [2] (ST-539 at 10 μg/ml, A/O treatment, in the presence of USP30) is given as ~ 90%. In addition, in series [3] (ST-539 3μg/ml prior to A/O, HeLa-Parkin cells expressing USP30), the “A/O induced mitophagy (lysosomal positive mt-Keima)” value is listed as “restored A/O induced mitophagy”. The “mitophagy in the absence of mitochondrial stress” value in [3] (cellular studies, no mitochondrial stress) is reported as “minimal change”. In series [4] (cells expressing ectopic Parkin and endogenous PINK1, ST-539 1 or 3μg/ml), the “A/O induced TOM20 ubiquitination and decline in TOM20 level” value is recorded as “further potentiated”. Further, the “TOM20 ubiquitination independent of PINK1/Parkin” value in [4] (long term treatment (18 h), 3μg/ml ST-539, WT Hela or PINK1 KO cells) is reported as “did not promote TOM20 ubiquitination”. In addition, the “basal and maximal respiration” value in series [5] is “slight increase”. Besides, the elongation of mitochondria entry with WT and Mfn2−/− MEF cells (Mfn2−/− MEF cells) was “did not induce the elongation of mitochondria significantly”. The mitochondrial morphology result in the series on WT and Mfn2−/− MEF cells (wild type MEFs) is “failed to change the mitochondrial morphology”. Also, in [6], the AUC0-inf stood at 4240 ng·h/mL, the AUC0-last was found to be 4162 ng·h/mL, the Cmax came out at 1427 ng/mL and the MRT0-inf was 4.27 h. Further, in series [6], the MRT0-last is recorded as 3.86 h, the Tlast turned out to be 24.0 h, the time to peak (Tmax) was determined as 1.33 h and the “area under the plasma drug concentration-time curve (AUC)” value is on record as ~ 4.2 μg•h/ml. In addition, in series [6], the “maximum plasma concentration (Cmax)” value is listed as “about 1.4 μg/ml”. For the same compound, in series [7], the “Tissue concentration, Brain, Mean” value is 17.4 ng/g and the “Tissue concentration, Heart, Mean” value is given as 37.0 ng/g. In the series with mt-Keima mice [8] (25mg/kg/day for 5 days, heart versus control hearts), the “LC3-II/LC3-I ratio (LC3 I/II immunoblotting)” value was “increase; also recorded: increased levels of LC3-II”. Also, in the series on mt-Keima mice [8] (25mg/kg/day i.p. for 5 days, heart), the “cardiac mitophagy (mt-Keima red signal in the heart tissue)” value is “marked induction of the red signal”. Besides, in the series on mt-Keima mice [8] (25mg/kg/day i.p. for 5 days, hippocampus (data not shown)), the “mitophagic flux in the hippocampus of the brain” value was “remains unchanged”. The “mitophagic flux in the liver” value in the series with mt-Keima mice [8] (25mg/kg/day i.p. for 5 days, liver) is listed as “remains unchanged”. Besides, in the series with mt-Keima mice [9], the “safety of the current dosage in mice” value is given as “appears to be safe”. In addition, the “inhibition of USP30 enzyme function in vitro” value at USP30 [10] was “selectively inhibit USP30 enzyme function”.
